Laboratory results reported in ChEMBL document CHEMBL1157704, “Potent activity against K562 cells by polyamide-seco-CBI conjugates targeting histone H4 genes” (Bioorg Med Chem, 2010).
The source made the active and inactive calls.

Key:
K562 [1] = assay: Effect on HIST1H2AC gene expression in human K562 cells assessed as change in mRNA transcript expression at 10 nM after 48 hrs by DNA microarray analysis relative to control; type: functional
How it was run: (§1)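 Transcripts were profiled on Affymetrix GeneChip Human Gene 1.0 ST arrays in K562 cells treated at 10 nM. Treated cells were collected at 6, 12, 24 and 48 h; untreated controls were collected at 48 h. Transcripts changed at least twofold versus control were scored.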

K562 [2] = assay: Effect on LPHN3 gene expression in human K562 cells assessed as change in mRNA transcript expression at 10 nM after 48 hrs by DNA microarray analysis relative to control; type: functional
How it was run: (§2)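 K562 CML cells (b3a2 Bcr-Abl) in standard ATCC-recommended culture, exposed once to 10 nM conjugate and harvested at 48 h. Untreated controls were also collected at 48 h. Transcripts were profiled on Human Gene 1.0 ST whole-genome oligonucleotide arrays, and each treated level was expressed relative to the untreated control, with a cutoff of at least twofold change.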

K562 [3] = assay: Effect on FER gene expression in human K562 cells assessed as change in mRNA transcript expression at 10 nM after 48 hrs by DNA microarray analysis relative to control; type: functional; how it was run: as §1
K562 [4] = assay: Effect on SUPT3H gene expression in human K562 cells assessed as change in mRNA transcript expression at 10 nM after 48 hrs by DNA microarray analysis relative to control; type: functional; how it was run: as §2
K562 [5] = assay: Effect on FERMT2 gene expression in human K562 cells assessed as change in mRNA transcript expression at 10 nM after 48 hrs by DNA microarray analysis relative to control; type: functional; how it was run: as §1
K562 [6] = assay: Effect on PPP1R15A gene expression in human K562 cells assessed as change in mRNA transcript expression at 10 nM after 48 hrs by DNA microarray analysis relative to control; type: functional; how it was run: as §2
K562 [7] = assay: Effect on SASH1 gene expression in human K562 cells assessed as change in mRNA transcript expression at 10 nM after 48 hrs by DNA microarray analysis relative to control; type: functional; how it was run: as §2
K562 [8] = assay: Effect on HIST1H3F gene expression in human K562 cells assessed as change in mRNA transcript expression at 10 nM after 48 hrs by DNA microarray analysis relative to control; type: functional; how it was run: as §1
K562 [9] = assay: Downregulation of histone H4E mRNA expression in human K562 cells at 125 nM after 48 hrs by real-time PCR analysis; type: functional, cell-based
How it was run: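 K562 cells were treated for 48 h, and H4c and H4e mRNA were measured by one-step real-time RT-PCR. Reverse transcription ran at 50 °C for 10 min, then hot-start activation at 95 °C for 15 min. Cycling was 45 cycles of 95 °C 15 s, 55 °C 30 s and 72 °C 30 s. Levels were normalized to GAPDH mRNA; error bars are SD.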

K562 [10] = assay: Effect on EIF4B gene expression in human K562 cells assessed as change in mRNA transcript expression at 10 nM after 48 hrs by DNA microarray analysis relative to control; type: functional; how it was run: as §1
K562 [11] = assay: Effect on HIST1H4C gene expression in human K562 cells assessed as down-regulation of mRNA transcript expression at 10 nM after 48 hrs by DNA microarray analysis relative to control; type: functional; how it was run: as §1
K562 [12] = assay: Effect on HIST1H4D gene expression in human K562 cells assessed as down-regulation of mRNA transcript expression at 10 nM after 48 hrs by DNA microarray analysis relative to control; type: functional; how it was run: as §1
K562 [13] = assay: Effect on DHFR gene expression in human K562 cells assessed as change in mRNA transcript expression at 10 nM after 48 hrs by DNA microarray analysis relative to control; type: functional; how it was run: as §1
K562 [14] = assay: Effect on EGR1 gene expression in human K562 cells assessed as change in mRNA transcript expression at 10 nM after 48 hrs by DNA microarray analysis relative to control; type: functional; how it was run: as §1
K562 [15] = assay: Effect on RNU5E gene expression in human K562 cells assessed as change in mRNA transcript expression at 10 nM after 48 hrs by DNA microarray analysis relative to control; type: functional; how it was run: as §2
K562 [16] = assay: Effect on CD52 gene expression in human K562 cells assessed as change in mRNA transcript expression at 10 nM after 48 hrs by DNA microarray analysis relative to control; type: functional; how it was run: as §1
K562 [17] = assay: Effect on RHD/RHCE gene expression in human K562 cells assessed as change in mRNA transcript expression at 10 nM after 48 hrs by DNA microarray analysis relative to control; type: functional; how it was run: as §2
K562 [18] = assay: Effect on MYL4 gene expression in human K562 cells assessed as change in mRNA transcript expression at 10 nM after 48 hrs by DNA microarray analysis relative to control; type: functional; how it was run: as §2
K562 [19] = assay: Effect on C3 gene expression in human K562 cells assessed as change in mRNA transcript expression at 10 nM after 48 hrs by DNA microarray analysis relative to control; type: functional; how it was run: as §1
K562 [20] = assay: Effect on INPP1 gene expression in human K562 cells assessed as change in mRNA transcript expression at 10 nM after 48 hrs by DNA microarray analysis relative to control; type: functional; how it was run: as §2
K562 [21] = assay: Effect on ITGA2B gene expression in human K562 cells assessed as change in mRNA transcript expression at 10 nM after 48 hrs by DNA microarray analysis relative to control; type: functional; how it was run: as §2
K562 [22] = assay: Effect on SLC4A1 gene expression in human K562 cells assessed as change in mRNA transcript expression at 10 nM after 48 hrs by DNA microarray analysis relative to control; type: functional; how it was run: as §2
K562 [23] = assay: Effect on TMEM126A gene expression in human K562 cells assessed as change in mRNA transcript expression at 10 nM after 48 hrs by DNA microarray analysis relative to control; type: functional
How it was run: (§3)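 K562 CML cells (b3a2 Bcr-Abl) kept under standard culture conditions were exposed to 10 nM conjugate and harvested at 6, 12, 24 and 48 h. Untreated controls were harvested at 48 h. Whole-transcript oligonucleotide microarray profiling was done, and changes of at least twofold versus control were scored.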

K562 [24] = assay: Effect on ARRDC3 gene expression in human K562 cells assessed as change in mRNA transcript expression at 10 nM after 48 hrs by DNA microarray analysis relative to control; type: functional; how it was run: as §1
K562 [25] = assay: Effect on HIST1H2B gene expression in human K562 cells assessed as change in mRNA transcript expression at 10 nM after 48 hrs by DNA microarray analysis relative to control; type: functional; how it was run: as §1
K562 [26] = assay: Effect on HIST1H2BL gene expression in human K562 cells assessed as change in mRNA transcript expression at 10 nM after 48 hrs by DNA microarray analysis relative to control; type: functional; how it was run: as §1
K562 [27] = assay: Effect on TPK1 gene expression in human K562 cells assessed as change in mRNA transcript expression at 10 nM after 48 hrs by DNA microarray analysis relative to control; type: functional; how it was run: as §3
K562 [28] = assay: Effect on HSPA1B gene expression in human K562 cells assessed as change in mRNA transcript expression at 10 nM after 48 hrs by DNA microarray analysis relative to control; type: functional; how it was run: as §2

## CC(=O)Nc1cn(C)c(C(=O)Nc2cn(C)c(C(=O)NCCC(=O)Nc3cn(C)c(C(=O)NCCCC(=O)Nc4cc(C(=O)Nc5cn(C)c(C(=O)Nc6ccc7[nH]c(C(=O)N8CC(CCl)c9c8cc(O)c8ccccc98)cc7c6)n5)n(C)c4)n3)n2)n1 (stereo not drawn)
K562 [1]
  fold change (FC): >=2
K562 [2]
  fold change (FC): >=2
K562 [3]
  fold change (FC): >=2
K562 [4]
  fold change (FC): >=2
K562 [5]
  fold change (FC): >=2
K562 [6]
  fold change (FC): >=2
K562 [7]
  fold change (FC): >=2
K562 [8]
  fold change (FC): >=2
K562 [9]
  Activity: Active
K562 [10]
  fold change (FC): >=2
K562 [11]
  fold change (FC): 2.86
K562 [12]
  fold change (FC): 2.43
K562 [13]
  fold change (FC): >=2
K562 [14]
  fold change (FC): >=2
K562 [15]
  fold change (FC): >=2
K562 [16]
  fold change (FC): >=2
K562 [17]
  fold change (FC): >=2
K562 [18]
  fold change (FC): >=2
K562 [19]
  fold change (FC): >=2
K562 [20]
  fold change (FC): >=2
K562 [21]
  fold change (FC): >=2
K562 [22]
  fold change (FC): >=2
K562 [23]
  fold change (FC): >=2
K562 [24]
  fold change (FC): >=2
K562 [25]
  fold change (FC): >=2
K562 [26]
  fold change (FC): >=2
K562 [27]
  fold change (FC): >=2
K562 [28]
  fold change (FC): >=2
